Usually IC50 stands for the concentration that gives 50% inhibition.

Assay [1] concerns Leishmania mexicana. Put plainly: Antileishmanial activity against Leishmania mexicana MNYC/BZ/62/M379 infected in C57BL/6 mouse peritoneal macrophages assessed as reduction in infection at 6.3 ug/ml after 72 hrs relative to control. The format is functional. Further details: scale not given: the % may be the effect or the level left. The essentials:
(§1)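 Mouse peritoneal macrophages were infected with promastigotes in supplemented DMEM on chamber slides for 24 h at 33 °C under 5% CO2. They were washed with HBSS and given serial drug dilutions for 72 h. Cells were then methanol-fixed and stained with 0.04% Giemsa for 35 min. At least 200 cells per sample were counted under oil immersion, and the value is the % decrease in infected macrophages versus untreated wells.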

Assay [2] concerns Leishmania mexicana. Put plainly: Antileishmanial activity against Leishmania mexicana MNYC/BZ/62/M379 infected in C57BL/6 mouse peritoneal macrophages assessed as reduction in infection at 3.1 ug/ml after 72 hrs relative to control. It counts as functional. On the set-up: scale not given: the % may be the effect or the level left. An outline of the steps: as §1
For assay [3], the system named is Trypanosoma brucei brucei. Put plainly: Antitrypanosomal activity against blood stream-form of Trypanosoma brucei brucei MITat1.2 after 72 hrs by MTT assay. It counts as functional, organism-based. The essentials:
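Late-log bloodstream-form T. b. brucei in HMI-9 were incubated with or without compound for 72 h at 37 °C under 5% CO2. MTT (25 µL of a 5 mg/mL stock) was added for 2 h, then 10% SDS in 50% aqueous DMF for 3-4 h. OD was read at 570 nm, and IC50 is 50% growth inhibition versus untreated control.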
(Formazan colour is commonly taken as a measure of viable cells.)

Assay [4] has as its system Leishmania mexicana. In words: Antileishmanial activity against Leishmania mexicana MNYC/BZ/62/M379 infected in C57BL/6 mouse peritoneal macrophages assessed as reduction in infection at 12.5 ug/ml after 72 hrs relative to control. It counts as functional. Further details: scale not given: the % may be the effect or the level left. The essentials:
as §1

In assay [5] the test system is J774.A1. In words: Cytotoxicity against mouse J774A1 cells after 72 hrs by cell-titer assay. The format is cell-based. The following applies: J774.A1, 72 h. An outline of the steps:
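J774 A.1 macrophages (5000/well) in DMEM with penicillin/streptomycin and 10% FBS were seeded with serial compound dilutions for 72 h at 37 °C under 5% CO2. Viability was read by CellTiter, with 12-14 h color development and absorbance at 490 nm.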

Assay [6] is described as follows: Selectivity for Leishmania donovani MHOM/SD/62/1S-CL2D axenic amastigotes over african green monkey Vero cells.
Assay [7] relates to Leishmania donovani. In words: Antileishmanial activity against Leishmania donovani MHOM/SD/62/1S-CL2D axenic amastigotes after 3 days by tetrazolium dye method. It counts as functional, organism-based. The note with it: 72 h. The essentials: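 L. donovani amastigote-like parasites grown axenically were exposed to compounds for three days. Viability was read with the tetrazolium-based CellTiter reagent.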

Assay [8] concerns Vero. Put plainly: Cytotoxicity against african green monkey Vero cells after 72 hrs by cell-titer assay. The format is cell-based. The following applies: Chlorocebus sabaeus. An outline of the steps:
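Vero cells (1000/well) in Eagle's MEM with Earle's salts, penicillin/streptomycin and 10% FBS were seeded with serial compound dilutions for 72 h at 37 °C under 5% CO2. CellTiter reagent was then added for 12-14 h, and absorbance was read at 490 nm.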

In assay [9] the test system is Leishmania mexicana. In words: Antileishmanial activity against Leishmania mexicana MNYC/BZ/62/M379 infected in C57BL/6 mouse peritoneal macrophages assessed as reduction in infection at 0.029 ug/ml after 72 hrs relative to control. On the set-up: scale not given: the % may be the effect or the level left. The format is functional. The essentials: as §1
Assay [10] concerns Leishmania mexicana. Put plainly: Antileishmanial activity against Leishmania mexicana MNYC/BZ/62/M379 infected in C57BL/6 mouse peritoneal macrophages assessed as reduction in infection at 0.116 ug/ml after 72 hrs relative to control. It counts as functional. Further details: scale not given: the % may be the effect or the level left. An outline of the steps: as §1
The subject of assay [11] is Leishmania mexicana. In words: Antileishmanial activity against Leishmania mexicana MNYC/BZ/62/M379 infected in C57BL/6 mouse peritoneal macrophages assessed as reduction in infection at 0.014 ug/ml after 72 hrs relative to control. The format is functional. Further details: scale not given: the % may be the effect or the level left. The essentials:
as §1

The test system of assay [12] is Leishmania mexicana. In words: Antileishmanial activity against Leishmania mexicana MNYC/BZ/62/M379 infected in C57BL/6 mouse peritoneal macrophages assessed as reduction in infection at 25 ug/ml after 72 hrs relative to control. Further details: scale not given: the % may be the effect or the level left. It counts as functional. An outline of the steps: as §1
In assay [13] the test system is Leishmania mexicana. Put plainly: Antileishmanial activity against Leishmania mexicana MNYC/BZ/62/M379 infected in C57BL/6 mouse peritoneal macrophages assessed as reduction in infection at 50 ug/ml after 72 hrs relative to control. The format is functional. On the set-up: scale not given: the % may be the effect or the level left. The essentials:
as §1

≈ marks a conversion by molar mass, not a printed value. Bounds are passed on as bounds.

With `COc1c(C)c(O)c(C)c(O)c1C(=O)/C=C/c1ccccc1`, the Activity worked out at 61% in assay [1], 28% in assay [2] and 96% in [4]. Also, the IC50 is 6.3 µg/mL (≈ 21.1 µM) in [3], 7.7 µg/mL (≈ 25.8 µM) in [5], 5 µg/mL (≈ 16.8 µM) in assay [7] and 12.9 µg/mL (≈ 43.2 µM) in assay [8]. Besides, the “Ratio IC50” value in assay [6] worked out at 2.6.
Consider `COc1c(C)c(O)c(C)c(O)c1C(=O)/C=C/c1ccccc1O`, for which the Activity worked out at 34% in [1], 6% in assay [2] and 96% in assay [4]. Besides, the IC50 came out at 6.8 µg/mL (≈ 21.6 µM) in assay [3], 9.3 µg/mL (≈ 29.6 µM) in assay [5], 7.5 µg/mL (≈ 23.9 µM) in assay [7] and 13.3 µg/mL (≈ 42.3 µM) in [8]. Further, the “Ratio IC50” value in assay [6] is on record as 1.8.
Take `C[C@@H]1[C@H](O)[C@@H](C)/C=C/C=C/C=C/C=C/C=C/C=C/C=C/[C@H](O[C@@H]2O[C@H](C)[C@@H](O)[C@H](N)[C@@H]2O)C[C@@H]2O[C@](O)(C[C@@H](O)C[C@@H](O)[C@H](O)CC[C@@H](O)C[C@@H](O)CC(=O)O[C@H]1C)C[C@H](O)[C@H]2C(=O)O` [AMPHOTERICIN B]: the results for the Activity in assay [9], in assay [10] and in [11] were 85%, 95% and 59%, respectively.
Consider `COC1=C(C)C(=O)C(C)(C)C(=O)/C1=C1\C=Cc2ccccc2O1` [DALRUBONE], for which the Activity in assay [1] is 1%; in assay [4], 41%; in assay [12] it was 97%. For the same compound, the IC50 is 21.6 µg/mL (≈ 69.6 µM) in [3], 30.1 µg/mL (≈ 97 µM) in [5], 7.5 µg/mL (≈ 24.2 µM) in [7] and 44.5 µg/mL (≈ 143 µM) in assay [8]. In addition, the “Ratio IC50” value in [6] is 5.9.
For the compound `Cc1c(O)c(C)c2c(c1O)C(=O)C[C@@H](c1ccccc1)O2` [DEMETHOXYMATTEUCINOL], the IC50 was 28.9 µg/mL (≈ 102 µM) in assay [3], > 50 µg/mL in assay [5], > 100 µg/mL in assay [7] and > 50 µg/mL in [8].
Take `O=C1C[C@@H](c2ccc(O)c(O)c2)Oc2cc(O)cc(O)c21` [ERIODICTYOL]: the IC50 in assay [3] worked out at 25 µg/mL (≈ 86.7 µM); in assay [5] it was 32.8 µg/mL (≈ 114 µM); in assay [7], 25 µg/mL (≈ 86.7 µM); in assay [8], 36.5 µg/mL (≈ 127 µM). Moreover, the results for the Activity in assay [4], in [12] and in assay [13] were 30%, 55% and 76%, respectively.
In the case of `N=C(N)c1ccc(OCCCCCOc2ccc(C(=N)N)cc2)cc1` [PENTAMIDINE], the half-maximal inhibitory concentration (IC50) in assay [3] is 0.007 µg/mL (≈ 0.0206 µM); in assay [5], 12.9 µg/mL (≈ 37.9 µM); in assay [7], 1.4 µg/mL (≈ 4.11 µM); in [8] it was > 50 µg/mL.
With `Cc1ccc(C(=O)Nc2ccc(S(=O)(=O)O)c3cc(S(=O)(=O)O)cc(S(=O)(=O)O)c23)cc1NC(=O)c1cccc(NC(=O)Nc2cccc(C(=O)Nc3cc(C(=O)Nc4ccc(S(=O)(=O)O)c5cc(S(=O)(=O)O)cc(S(=O)(=O)O)c45)ccc3C)c2)c1` [SURAMIN], the IC50 in [3] was found to be 0.193 µg/mL (≈ 0.149 µM).
